Test results reported in ChEMBL document CHEMBL1132356, “Structural modification of Fas C-terminal tripeptide and its effects on the inhibitory activity of Fas/FAP-1 binding” (J Med Chem, 1999).
Starred links: 1 amine or outer side, 2 acyl side, 3 side chain; linkers in the order of their positions; H or OH if unused. Non-standard residues stand in square brackets, D forms with d. Residues, ends and D or L forms follow the SMILES beside them. *: point of attachment. Sta = CC(C)C[C@H](N)[C@@H](O)CC(=O)O; tBuAla = CC(C)(C)C[C@H](N)C(=O)O; NMeL = CN[C@@H](CC(C)C)C(=O)O; Chg = N[C@H](C(=O)O)C1CCCCC1; Phg = N[C@H](C(=O)O)c1ccccc1; Tle = CC(C)(C)[C@H](N)C(=O)O; NMeS = CN[C@@H](CO)C(=O)O; hSer = N[C@@H](CCO)C(=O)O; Nva = CCC[C@H](N)C(=O)O; Abu = CC[C@H](N)C(=O)O; Aib = CC(C)(N)C(=O)O; CO = O=C([*:1])[*:2]; Bz = O=C(c1ccccc1)*; NHPh = c1ccc(N*)cc1; Bn = c1ccc(C*)cc1

Tests used:
[1] = Compound (50 mM) was tested in vitro for inhibitory potency against Fas-associated phosphatase-1 binding from HFAP-10cDNA subcloned into the bluescript vector pSK-II(Stratagene)
How it was run: (§1)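 ³⁵S-labeled protein incubated 16 h at 4 °C with peptide and GST-Fas immobilized on beads, in pH 8.0 Tris/NaCl buffer with DTT, EDTA, 1.1% NP-40 and protease inhibitors. After four washes, bead-bound radioactivity was counted by scintillation. Specific binding is Fas binding minus FasΔ15 binding. % inhibition = 100 − (specific binding with peptide / without peptide × 100).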

[2] = Compound (30 mM) was tested in vitro for inhibitory potency against Fas-associated phosphatase-1 binding from HFAP-10cDNA subcloned into the bluescript vector pSK-II(Stratagene); conditions: in the assay text read “30 µM” for “30 mM”; how it was run: as §1
[3] = Compound (10 mM) was tested in vitro for inhibitory potency against Fas-associated phosphatase-1 binding from HFAP-10cDNA subcloned into the bluescript vector pSK-II(Stratagene); conditions: in the assay text read “10 uM” for “10 mM”; how it was run: as §1
[4] = target: Tyrosine-protein phosphatase non-receptor type 13 (Homo sapiens) (UniProt Q12923); experiment: In vitro inhibition of Fas-associated phosphatase-1 binding from HFAP-10cDNA subcloned into bluescript vector; parameters: concentration or dose not given beside the values; conditions: concentration not given here
Sequence of Tyrosine-protein phosphatase non-receptor type 13 (Homo sapiens) (Q12923 whole entry, the tested form may be a part): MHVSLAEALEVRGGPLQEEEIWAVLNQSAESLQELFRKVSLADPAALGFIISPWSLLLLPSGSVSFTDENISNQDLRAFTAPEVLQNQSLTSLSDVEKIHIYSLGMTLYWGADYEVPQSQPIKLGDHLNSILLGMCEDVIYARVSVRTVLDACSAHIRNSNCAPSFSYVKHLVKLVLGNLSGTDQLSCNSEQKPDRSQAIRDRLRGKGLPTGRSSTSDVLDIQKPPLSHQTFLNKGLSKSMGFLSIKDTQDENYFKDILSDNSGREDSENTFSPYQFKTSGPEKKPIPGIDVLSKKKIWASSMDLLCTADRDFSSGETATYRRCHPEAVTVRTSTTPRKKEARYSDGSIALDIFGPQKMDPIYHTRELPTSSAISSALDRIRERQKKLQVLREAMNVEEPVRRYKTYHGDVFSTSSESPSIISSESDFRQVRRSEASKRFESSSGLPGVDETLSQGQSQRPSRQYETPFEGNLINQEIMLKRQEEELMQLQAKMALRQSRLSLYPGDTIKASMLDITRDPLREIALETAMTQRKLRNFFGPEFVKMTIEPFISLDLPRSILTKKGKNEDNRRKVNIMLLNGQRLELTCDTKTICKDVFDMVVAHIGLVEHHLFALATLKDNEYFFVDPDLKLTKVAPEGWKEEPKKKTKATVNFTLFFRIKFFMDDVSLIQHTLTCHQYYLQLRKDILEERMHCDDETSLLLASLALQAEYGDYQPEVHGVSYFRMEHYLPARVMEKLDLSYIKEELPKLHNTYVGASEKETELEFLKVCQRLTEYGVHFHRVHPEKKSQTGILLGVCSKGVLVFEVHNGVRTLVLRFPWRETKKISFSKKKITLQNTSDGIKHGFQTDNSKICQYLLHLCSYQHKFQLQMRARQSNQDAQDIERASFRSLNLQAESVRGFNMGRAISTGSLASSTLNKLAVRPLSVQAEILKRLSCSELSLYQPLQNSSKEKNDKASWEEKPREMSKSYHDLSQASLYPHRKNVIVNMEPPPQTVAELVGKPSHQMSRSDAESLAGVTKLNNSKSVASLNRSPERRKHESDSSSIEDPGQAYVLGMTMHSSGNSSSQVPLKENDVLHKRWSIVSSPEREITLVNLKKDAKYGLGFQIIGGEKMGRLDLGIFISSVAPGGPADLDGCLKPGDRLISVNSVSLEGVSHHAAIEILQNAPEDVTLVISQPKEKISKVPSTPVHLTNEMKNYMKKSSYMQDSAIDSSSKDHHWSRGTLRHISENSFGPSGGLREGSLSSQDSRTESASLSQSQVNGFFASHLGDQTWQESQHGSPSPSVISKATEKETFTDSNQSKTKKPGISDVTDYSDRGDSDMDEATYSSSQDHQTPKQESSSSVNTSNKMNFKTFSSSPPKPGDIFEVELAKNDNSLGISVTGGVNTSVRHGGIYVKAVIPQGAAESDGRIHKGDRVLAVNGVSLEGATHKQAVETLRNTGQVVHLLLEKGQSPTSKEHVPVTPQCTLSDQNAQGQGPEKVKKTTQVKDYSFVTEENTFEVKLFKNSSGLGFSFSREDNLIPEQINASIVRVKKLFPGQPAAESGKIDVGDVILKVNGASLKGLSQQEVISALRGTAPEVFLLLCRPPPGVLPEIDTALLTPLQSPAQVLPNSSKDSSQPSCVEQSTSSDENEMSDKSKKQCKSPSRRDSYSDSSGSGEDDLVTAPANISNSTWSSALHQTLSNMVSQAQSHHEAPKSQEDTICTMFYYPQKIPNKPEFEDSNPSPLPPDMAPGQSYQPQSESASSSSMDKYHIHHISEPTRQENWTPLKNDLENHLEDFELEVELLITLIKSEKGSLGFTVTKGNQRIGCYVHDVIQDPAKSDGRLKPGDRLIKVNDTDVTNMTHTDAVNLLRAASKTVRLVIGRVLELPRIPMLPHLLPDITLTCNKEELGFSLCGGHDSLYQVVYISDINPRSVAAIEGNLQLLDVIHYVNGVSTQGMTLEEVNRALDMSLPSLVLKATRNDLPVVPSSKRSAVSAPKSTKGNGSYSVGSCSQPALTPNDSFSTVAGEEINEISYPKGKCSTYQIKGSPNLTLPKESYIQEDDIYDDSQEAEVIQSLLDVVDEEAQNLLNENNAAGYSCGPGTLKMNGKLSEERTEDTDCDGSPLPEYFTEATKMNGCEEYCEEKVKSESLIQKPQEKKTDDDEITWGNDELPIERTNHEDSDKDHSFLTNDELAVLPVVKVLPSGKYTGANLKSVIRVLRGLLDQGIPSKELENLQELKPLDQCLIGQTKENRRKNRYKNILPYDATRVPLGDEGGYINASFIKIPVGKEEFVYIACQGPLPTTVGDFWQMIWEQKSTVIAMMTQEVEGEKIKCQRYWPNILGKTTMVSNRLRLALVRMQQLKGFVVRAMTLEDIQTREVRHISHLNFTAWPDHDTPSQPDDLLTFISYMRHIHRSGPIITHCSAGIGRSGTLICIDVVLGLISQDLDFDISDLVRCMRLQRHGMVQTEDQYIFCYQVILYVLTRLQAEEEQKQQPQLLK
How it was run: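 35S-labeled FAP-1 incubated 16 h at 4 °C with peptide and GST-Fas fusion protein on glutathione beads in 150 mM NaCl, 50 mM Tris pH 8.0, 5 mM DTT, 2 mM EDTA, 1.1% NP-40, protease inhibitors. After four washes, bead-bound radioactivity counted by scintillation. Specific binding is Fas minus Fas∆15 binding. % inhibition = 100 − (specific binding with peptide / without peptide × 100).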

[5] = Compound (100 mM) was tested in vitro for inhibitory potency against Fas-associated phosphatase-1 binding from HFAP-10cDNA subcloned into the bluescript vector pSK-II(Stratagene); how it was run: as §1

CC(=O)N[C@@H](CCO)C(=O)N[C@@H](CC(C)C)C(=O)N[C@H](C(=O)O)C(C)C (Ac-[hSer]-Leu-Val-OH)
inhibition [1]: 13.3%

CC[C@H](NC(=O)[C@H](CC(C)C)NC(=O)[C@H](CO)NC(C)=O)C(=O)O (Ac-Ser-Leu-[Abu]-OH)
inhibition [1]: 18.7%

CC[C@H](NC(=O)[C@H](CO)NC(C)=O)C(=O)N[C@H](C(=O)O)C(C)C (Ac-Ser-[Abu]-Val-OH)
inhibition [2]: 21.1%

CC(C)C[C@H](NC(=O)[C@H](CO)NC(=O)Nc1ccccc1C(=O)[C@@H](N)CCC(=O)O)C(=O)N[C@H](C(=O)O)C(C)C
inhibition [3]: 47.8%

CC(C)C[C@H](NC(=O)[C@H](CO)NC(=O)NC1CCCCC1)C(=O)N[C@H](C(=O)O)C(C)C
inhibition [3]: 29.1%

CC(=O)N[C@@H](CO)C(=O)Nc1cccc(C(=O)N[C@H](C(=O)O)C(C)C)c1
inhibition [4]: 9.5%

CC(C)C[C@H](NC(=O)[C@H](CO)NC(=O)Nc1ccccc1)C(=O)N[C@H](C(=O)O)C(C)C ({NHPh-CO}-Ser-Leu-Val-OH)
inhibition [3]: 51.5%

CC[C@@H](C)[C@H](NC(=O)[C@H](CCC(=O)O)NC(C)=O)C(=O)N[C@@H](CCC(N)=O)C(=O)N[C@@H](CO)C(=O)N[C@@H](CC(C)C)C(=O)N[C@H](C(=O)O)C(C)C
inhibition [3]: 29.6%

CC(=O)N[C@@H](CC(C)C)[C@@H](O)CC(=O)N[C@@H](CC(C)C)C(=O)N[C@H](C(=O)O)C(C)C (Ac-[Sta]-Leu-Val-OH)
inhibition [1]: 9.9%

CC(=O)N[C@@H](CO)C(=O)NC(C)(C)C(=O)N[C@H](C(=O)O)C(C)C (Ac-Ser-[Aib]-Val-OH)
inhibition [4]: -4%

CC(=O)N[C@@H](CO)C(=O)N(C)[C@@H](CC(C)C)C(=O)N[C@H](C(=O)O)C(C)C (Ac-Ser-[NMeL]-Val-OH)
inhibition [4]: 33.4%

CC(=O)N[C@@H](CO)C(=O)NCCC(=O)N[C@H](C(=O)O)C(C)C
inhibition [2]: 13.6%

CC(C)C[C@H](NC(=O)[C@H](CO)NC(=O)C1CCCCC1)C(=O)N[C@H](C(=O)O)C(C)C
inhibition [3]: 16%

CC(=O)N1C[C@H](O)C[C@H]1C(=O)N[C@@H](CC(C)C)C(=O)N[C@H](C(=O)O)C(C)C
inhibition [1]: 2.4%

CC(=O)N[C@@H](CO)C(=O)N[C@H](CC(C)C)C(=O)N[C@H](C(=O)O)C(C)C
inhibition [4]: 1.2%

CCC[C@H](NC(=O)[C@H](CC(C)C)NC(=O)[C@H](CO)NC(C)=O)C(=O)O (Ac-Ser-Leu-[Nva]-OH)
inhibition [1]: 16.6%

CC(=O)N[C@H](CO)C(=O)N[C@@H](CC(C)C)C(=O)N[C@H](C(=O)O)C(C)C
inhibition [4]: 59.2%

CC(=O)N[C@@H](CO)C(=O)N[C@@H](CC(C)C)C(=O)N[C@H](C(=O)O)C(C)(C)C (Ac-Ser-Leu-[Tle]-OH)
inhibition [1]: 7.2%

CC(=O)N1C[C@@H](O)C[C@H]1C(=O)N[C@@H](CC(C)C)C(=O)N[C@H](C(=O)O)C(C)C
inhibition [1]: 9.6%

CC(=O)N[C@@H](CO)C(=O)N[C@H](C(=O)N[C@H](C(=O)O)C(C)C)c1ccccc1 (Ac-Ser-[Phg]-Val-OH)
inhibition [2]: 18.5%

CC(=O)N[C@@H](COC(C)=O)C(=O)N[C@@H](CC(C)C)C(=O)N[C@H](C(=O)O)C(C)C (Ac-Ser(Ac)-Leu-Val-OH)
inhibition [5]: 47.9%

CC(=O)N[C@@H](CO)C(=O)N[C@H](C(=O)N[C@H](C(=O)O)C(C)C)C(C)(C)C (Ac-Ser-[Tle]-Val-OH)
inhibition [2]: 54.6%

CC(=O)N[C@@H](COC(=O)c1ccccc1)C(=O)N[C@@H](CC(C)C)C(=O)N[C@H](C(=O)O)C(C)C (Ac-Ser(Bz)-Leu-Val-OH)
inhibition [5]: 36.2%

CC(C)C[C@H](NC(=O)[C@H](CO)NC(=O)Nc1ccc(C(=O)[C@@H](N)CCC(=O)O)cc1)C(=O)N[C@H](C(=O)O)C(C)C
inhibition [3]: 66.6%

CC(C)C[C@H](NC(=O)[C@H](CO)NC(=O)Nc1cccc(C(=O)[C@@H](N)CCC(=O)O)c1)C(=O)N[C@H](C(=O)O)C(C)C
inhibition [3]: 76.8%

CC(=O)N[C@@H](CO)C(=O)Nc1ccc(C(=O)N[C@H](C(=O)O)C(C)C)cc1
inhibition [4]: 16.5%

CC(=O)N[C@@H](CO)C(=O)N[C@@H](CC(C)C)C(=O)N[C@@H](CC(C)(C)C)C(=O)O (Ac-Ser-Leu-[tBuAla]-OH)
inhibition [1]: 10.1%

CC(=O)N[C@@H](CO)C(=O)N[C@H](C(=O)N[C@H](C(=O)O)C(C)C)C1CCCCC1 (Ac-Ser-[Chg]-Val-OH)
inhibition [2]: 34.7%

CC(=O)N(C)[C@@H](CO)C(=O)N[C@@H](CC(C)C)C(=O)N[C@H](C(=O)O)C(C)C (Ac-[NMeS]-Leu-Val-OH)
inhibition [4]: 20.6%

CC(=O)N[C@@H](CO)C(=O)N[C@@H](CC(C)C)C(=O)N[C@@H](C(=O)O)C(C)C
inhibition [4]: -6.8%

CC(=O)N[C@@H](CO)C(=O)N[C@@H](CC(C)C)[C@@H](O)C(=O)N[C@H](C(=O)O)C(C)C
inhibition [2]: 4.9%

CC(C)C[C@H](NC(=O)[C@H](CO)NC(=O)c1ccccc1)C(=O)N[C@H](C(=O)O)C(C)C (Bz-Ser-Leu-Val-OH)
inhibition [3]: 28%

CCC[C@H](NC(=O)[C@H](CO)NC(C)=O)C(=O)N[C@H](C(=O)O)C(C)C (Ac-Ser-[Nva]-Val-OH)
inhibition [2]: 6%

COC(=O)[C@@H](NC(=O)[C@H](CC(C)C)NC(=O)[C@H](CO)NC(C)=O)C(C)C (Ac-Ser-Leu-Val-OMe)
inhibition [4]: -0.5%

CC(=O)N[C@@H](CO)C(=O)N[C@@H](CC(C)C)C(=O)N[C@H](C(=O)O)C1CCCCC1 (Ac-Ser-Leu-[Chg]-OH)
inhibition [1]: 7.7%

CC(=O)N[C@@H](CO)C(=O)N[C@@H](Cc1ccc(Oc2ccc(OC(C)=O)cc2)cc1)C(=O)N[C@H](C(=O)O)C(C)C
inhibition [2]: 46.7%

CC(=O)N[C@@H](CO)C(=O)N[C@@H](CC(C)C)C(=O)N[C@H](C(=O)O)C(C)C
inhibition [4]: 101% | inhibition [1]: 44.3% | inhibition [2]: 31.1% | inhibition [5]: 87.6%

CC(=O)N[C@@H](CO)C(=O)N[C@@H](CC(C)C)C(=O)N[C@H](C(=O)Oc1nn[nH]n1)C(C)C
inhibition [4]: 14.4%

CC(=O)N[C@@H](COCc1ccccc1)C(=O)N[C@@H](CC(C)C)C(=O)N[C@H](C(=O)O)C(C)C (Ac-Ser(Bn)-Leu-Val-OH)
inhibition [5]: 10.4%
